Screens deposited in PubChem BioAssay by several laboratories.
E coli WT exp – growth inhibitors of E. coli BW25113 wild type | growth inhibition, % at 100 µM | 0.15% of 98,000 active | OD600 absorbance;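 active = growth inhibition above about 50% at one test dose, limit read from the data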;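 also: growth measured after 20 h incubation at 37 °C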
tolC growth inh – E. coli tolC mutant growth inhibition; E. coli BW25113 tolC mutant growth, OD615; growth inhibition, % at 10 µM (by protocol); 2.2% of 65,000 active; AID 573;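 active = growth inhibition at or above a cutoff equal to the mean over every tested compound plus 3 SD, cut at about 60% in these data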;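 also: growth measured after 20 h incubation at 37 °C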
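System: E. coli ΔtolC::kan strain BW25113; Buffer or medium: LB broth supplemented with 50 µg/mL kanamycin; Compound: 10 µM final, single dose; Incubation: bacterial growth with compound for 20 h at 37 °C; Signal: A615 absorbance measurement; Evaluation: growth inhibition in percent.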
Pyk2 oligo antag – antagonists of human Pyk2 oligomerization; Q14289; Q293 cells, Pyk2 FERM NanoBiT luminescence; hits give low values; z-score (the deposit names both 25 µM and 10 µM); 0.83% of 99,000 active;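 active = Z-score of -3 or lower, scaled per plate to the spread of control and sample wells; inactive = z-score above -3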;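 also: negative z-score means lost luminescence so less FERM oligomerization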
PostGolgi ctrl – inhibits growth of the yeast control strain; efflux-deficient yeast background strain, growth absorbance A615, 16 h; inhibition, % at 10 µM; 5% of 98,000 active; AID 738
Cav32 inh – inhibitors of human Cav3.2 T-type calcium channel; B-score at 10 µM; Cav3.2-expressing cells, Fluo-4 calcium fluorescence FDSS; hits give low values; AID 449739; O95180; 4% of 100,000 active;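 active = single-dose well whose peak fluorescence ratio is a statistical outlier from its plate by either plate-standardised score or position-corrected B-score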
PostGolgi yeast – growth inhibition of a yeast mutant, post-Golgi transport screen; post-Golgi transport phenotypic cell assay; 0.9% of 98,000 active; inhibition, % at 10 µM;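 also: yeast cells grown in 1536-well plates; yeast grown about 18 h at 30C before absorbance read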
* = called active by the depositor. Rows were chosen to be rich in hits. Some 8.7% of all compounds tested hit in one or more screens of this group. Rule as the data show it, unless noted: active = inhibition above about 30%; inactive = the rest.

Screening COc1ccc(-c2n[nH]c(C)c2-c2cnn(-c3ccccc3)c2)c(O)c1 returned tolC growth inh 13.7, Pyk2 oligo antag -0.58 and Cav32 inh -2.05.
`Cc1cccc(N2C(=O)CSC2c2cccnc2)c1` (stereo not drawn) gave E coli WT exp 0.0, Pyk2 oligo antag -1.34, PostGolgi ctrl 3.0, Cav32 inh -0.148 and PostGolgi yeast 20.4.
COc1ccc(C(=O)N2CCN(C(=O)Cc3ccccc3)CC2)cc1OC was read as E coli WT exp -5.0, tolC growth inh -3.1, Pyk2 oligo antag 0.7, PostGolgi ctrl 46.5*, Cav32 inh 0.829 and PostGolgi yeast 0.2.
O=C(Cn1cnc2ccccc21)N/N=C/c1ccccc1[N+](=O)[O-] was read as Pyk2 oligo antag 0.94.
Screening CCOc1ccccc1NC(=O)CSc1nnc(-c2ccccc2Cl)n1Cc1ccco1 returned E coli WT exp -4.0, tolC growth inh 30.7, Pyk2 oligo antag -0.83, PostGolgi ctrl 15.6, Cav32 inh -7.66* and PostGolgi yeast -1.9.
Cc1sc(NC(=O)c2ccco2)c(CN2CCN(c3ccc(F)cc3)CC2)c1C was read as E coli WT exp -3.0, Pyk2 oligo antag -0.98, PostGolgi ctrl 3.6 and PostGolgi yeast 4.5.
N=c1oc2c3c4c(cc2cc1C(=O)Nc1ccccc1)CCCN4CCC3 was read as E coli WT exp 0.0, tolC growth inh 9.0, Pyk2 oligo antag -0.57, PostGolgi ctrl 10.1, Cav32 inh -11.5* and PostGolgi yeast 8.5.
Screening Nc1nc(-c2ccc(Br)s2)c(Br)s1 returned E coli WT exp 0.0, tolC growth inh 20.5, Pyk2 oligo antag -0.41, PostGolgi ctrl 51.4*, Cav32 inh 0.667 and PostGolgi yeast -0.6.
For CCCCCc1c2c(cc(O)c1C(=O)O)OC(=O)c1c(cc(OC)cc1C(=O)CCCC)O2 the results were Cav32 inh -3.95*.
CCOC(=O)Cc1csc(N/N=C\c2cccc(Br)c2)n1 was read as E coli WT exp -7.0, PostGolgi ctrl 3.0 and PostGolgi yeast 16.6.
Cc1ccc(N2C(=O)C(O)(C(F)(F)F)C3=C2CC(C)(C)CC3=O)cc1C (stereo not drawn) was read as E coli WT exp -1.0, Pyk2 oligo antag -0.34, PostGolgi ctrl -7.3, Cav32 inh 0.215 and PostGolgi yeast 0.0.
For CCCc1nc2ccccc2c(C(=O)OCC(=O)Nc2cccc(S(=O)(=O)N3CCOCC3)c2)c1CC the results were E coli WT exp -5.0, Pyk2 oligo antag -4.56*, PostGolgi ctrl 4.4, Cav32 inh -0.499 and PostGolgi yeast -2.2.
For O=C(Nc1cccc2cccc(NC(=O)c3ccco3)c12)c1ccco1 the results were E coli WT exp 0.0, tolC growth inh -4.9, Pyk2 oligo antag 0.03, PostGolgi ctrl -0.8, Cav32 inh 0.229 and PostGolgi yeast 10.8.
For O=C(C(c1ccccc1)c1ccccc1)N1CCC(c2nc(-c3ccccc3Cl)no2)CC1 the results were Pyk2 oligo antag 0.28 and Cav32 inh -6.22*.
Screening C=CCOc1c(CNc2nccs2)cccc1OCC returned E coli WT exp 11.0, tolC growth inh 21.2, Pyk2 oligo antag -0.04, PostGolgi ctrl 22.7, Cav32 inh -1.35 and PostGolgi yeast 32.5*.
Screening CC(=O)c1ccc(N2CCN(C(=O)COc3ccc(F)cc3)CC2)c(F)c1 returned E coli WT exp 4.0, tolC growth inh 10.1, Pyk2 oligo antag 1.48, PostGolgi ctrl 11.6, Cav32 inh 0.559 and PostGolgi yeast 3.6.
For O=C1c2ccccc2C(Nc2ccc3c(c2)OCCO3)N1c1ccc(Cl)cn1 (stereo not drawn) the results were E coli WT exp 0.0, tolC growth inh 19.9, PostGolgi ctrl 35.1*, Cav32 inh -0.0226 and PostGolgi yeast 1.2.
For CC(C)c1nnc(NC(=O)C2CCN(c3cnccn3)CC2)s1 the results were Pyk2 oligo antag 1.21 and Cav32 inh -0.0147.
Cc1cccc(C)c1OCC(=O)Nn1c(C)nc2ccccc2c1=O was read as E coli WT exp -7.0, tolC growth inh 3.8, Pyk2 oligo antag -0.29, PostGolgi ctrl 28.9, Cav32 inh 0.281 and PostGolgi yeast 3.2.
`OCCCc1nc2n(n1)C(c1cccs1)C=C(c1ccccc1)N2` (stereo not drawn) gave E coli WT exp 1.0, tolC growth inh 21.3, PostGolgi ctrl 10.5, Cav32 inh -9.93* and PostGolgi yeast -1.3.
For Cc1ccccc1SCc1noc(C(=O)NC(C)C)c1C(=O)O the results were E coli WT exp 1.0, PostGolgi ctrl -7.2, Cav32 inh 1.95 and PostGolgi yeast 6.8.
Screening COc1ccc(OC)c(NC(=O)CSc2nnc(Cc3cccn3C)n2-c2ccc(F)cc2)c1 returned E coli WT exp 2.0, tolC growth inh 14.4, PostGolgi ctrl 6.8, Cav32 inh -2.49 and PostGolgi yeast -0.8.
CCC(C)Nc1c2c(nc3c(-c4ccccc4)c(C)nn13)CCC2 (stereo not drawn) was read as E coli WT exp 0.0, Pyk2 oligo antag -1.13, PostGolgi ctrl 38.9*, Cav32 inh -0.237 and PostGolgi yeast -5.4.
O=C1CC(c2ccco2)Cc2nc(N3CCc4ccccc4C3)ncc21 (stereo not drawn) was read as E coli WT exp 3.0, tolC growth inh 23.1, Pyk2 oligo antag 0.57, PostGolgi ctrl 42.3*, Cav32 inh -1.27 and PostGolgi yeast -2.5.
O=C(O)CSc1cc(C(F)(F)F)nc(-c2ccccn2)n1 was read as E coli WT exp -8.0, Pyk2 oligo antag 0.54, PostGolgi ctrl -4.0, Cav32 inh 0.546 and PostGolgi yeast 0.3.
CCOC(=O)/C=c1\s/c(=C\c2ccc3c(c2)OCCO3)c(=O)n1CC(=O)NCC1CCCO1 (stereo not drawn) was read as E coli WT exp -2.0, tolC growth inh 12.1, Pyk2 oligo antag -1.2, PostGolgi ctrl -1.8, Cav32 inh -0.46 and PostGolgi yeast -5.5.
Screening CC(C)CCNC(=O)C(c1cccnc1)N(Cc1ccccc1)C(=O)Cn1nnc2ccccc21 (stereo not drawn) returned Pyk2 oligo antag -1.31 and Cav32 inh 0.28.
For CCOC(=O)Cc1csc(NC(=O)COc2ccc(N(C)S(=O)(=O)c3cccs3)cc2)n1 the results were E coli WT exp -13.0, tolC growth inh 41.1, Pyk2 oligo antag -2.05, PostGolgi ctrl 11.8, Cav32 inh -4.67* and PostGolgi yeast 1.4.
O=C(NCc1ccco1)C1Cc2ccccc2CN1S(=O)(=O)c1ccccc1F (stereo not drawn) was read as tolC growth inh 12.0 and Pyk2 oligo antag -0.26.
